“Also recorded” adds a separate entry of the source.
Columns and labels:
[1] = Stability in warm serum; type: in vitro ADME, bovine; details: 100% FBS, up to 4 h
[2] = Optical property measurements in 100% FBS at 37°C; type: physicochemical; details: for Stokes Shift / λem / λexc / ε (extinction coefficient) / Φ (fluorescence quantum yield): 100% FBS; for ε (extinction coefficient): 50 mM HEPES pH 7.4, 37°C; for Φ (fluorescence quantum yield): ICG in DMSO as standard
Outline: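 Spectra were taken at 37°C in 100% FBS buffered with 50 mM HEPES, pH 7.4, on fiberoptic absorbance (200–1100 nm) and fluorescence (350–1000 nm) spectrometers. Excitation was a 770 nm laser diode set to 8 mW. […] Dyes available only as NHS ester were first hydrolysed to acid in 50 mM borate, pH 9.0, for 3 h.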

[3] = In vivo biodistribution and clearance in CD-1 mice; details: for Uptake in intestine / Uptake in kidneys / Uptake in liver / CBR Bl (bladder) relative to abdominal wall / CBR He/Lu (heart/lungs) relative to abdominal wall / CBR In (intestine) relative to abdominal wall / CBR Li (liver) relative to abdominal wall / CBR Re (rectum) relative to abdominal wall / CBR Sk/Mu (skin/muscle) relative to abdominal wall / CBR Sp (spleen) relative to abdominal wall / Carcass (retention) / Eliminated (from the body into urine): 4 h postinjection; for β-phase blood half-life (t1/2β): CD-1 mice, 40 pmol/g i.v.; for CBR Bl (bladder) relative to abdominal wall / CBR He/Lu (heart/lungs) relative to abdominal wall / CBR In (intestine) relative to abdominal wall / CBR Li (liver) relative to abdominal wall / CBR Re (rectum) relative to abdominal wall / CBR Sk/Mu (skin/muscle) relative to abdominal wall / CBR Sp (spleen) relative to abdominal wall / Carcass (retention) / Eliminated (from the body into urine): Mouse; for half-life: blood; for half-life / tissue uptake at 4 h: 40 pmol/g; for Route of elimination (renal clearance), in words: mice, 4 h
Outline: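 CD-1 male mice (25 to 30 g) received 40 pmol/g fluorophore in saline i.v. and were imaged with the FLARE system on surgically exposed organs. Excitation was 14 mW/cm2 of 745–779 nm-filtered light, with emission through an 800–848 nm bandpass and exposure and normalization held constant. ROI fluorescence and background gave CBR = (FL–BG)/BG, scored against abdominal wall. N = 5, mean ± S.D.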

[4] = In vivo biodistribution and clearance in SD rats; design: species or system Sprague-Dawley (SD) rats; details: Rat, 4 h postinjection
Outline: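 Sprague-Dawley male rats (250 to 300 g) received 40 pmol/g fluorophore in saline i.v. and were imaged with the FLARE system on surgically exposed organs. Excitation was 14 mW/cm2 of 745–779 nm light, with emission through an 800–848 nm bandpass and exposure held constant. CBR = (FL–BG)/BG was scored relative to abdominal wall. N = 5.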

[5] = system: serum proteins; type: in vitro ADME, bovine; details: 4 h incubation in 100% FBS
[6] = in dimethyl sulfoxide; cited from earlier work

Row | Molecule | Decomposition [1] [%] | Stokes Shift [2] [nm] | λem [2] [nm] | λexc [2] [nm] | ε (extinction coefficient) [2] | Φ (fluorescence quantum yield) [2] [%] | CBR Bl (bladder) relative to abdominal wall [3] | CBR He/Lu (heart/lungs) relative to abdominal wall [3] | CBR In (intestine) relative to abdominal wall [3] | CBR Li (liver) relative to abdominal wall [3] | CBR Re (rectum) relative to abdominal wall [3] | CBR Sk/Mu (skin/muscle) relative to abdominal wall [3] | CBR Sp (spleen) relative to abdominal wall [3] | Carcass (retention) [3] [%ID] | Eliminated (from the body into urine) [3] [%ID] | CBR Bl (bladder) relative to abdominal wall [4] | CBR He/Lu (heart/lungs) relative to abdominal wall [4] | CBR In (intestine) relative to abdominal wall [4] | CBR Li (liver) relative to abdominal wall [4] | CBR Re (rectum) relative to abdominal wall [4] | other results
1 | CC1(C)C(=CC=C2CCCC(C=CC3=[N+](CCCCCC(=O)[O-])c4ccc(S(=O)(=O)[O-])cc4C3(C)C)=C2Oc2ccc(S(=O)(=O)[O-])cc2)N(CCCCS(=O)(=O)[O-])c2ccc(S(=O)(=O)[O-])cc21.[Na+].[Na+].[Na+].[Na+] [CW800, IRDye™800-CW carboxylic acid] | 4.0 | 14 | 800 | 786 | 237,000 M^-1cm^-1 | 14.2 | +++ (+++, > 5) | – (–, 0 to 1) | +++ (+++, > 5) | – (–, 0 to 1) | ++ (++, 2 to 5) | + (+, 1 to 2) | – (–, 0 to 1) | 52.4 ± 9.6 | 44.0 ± 4.6 | +++ (+++, > 5) | – (–, 0 to 1) | +++ (+++, > 5) | + (+, 1 to 2) | + (+, 1 to 2) | Uptake in intestine [3]: 28.5 ± 7.0 %ID/g; Uptake in kidneys [3]: 7.3 ± 1.3 %ID/g; Uptake in liver [3]: 11.4 ± 0.8 %ID/g; β-phase blood half-life (t1/2β) [3]: 18.5 min; CBR Sk/Mu (skin/muscle) relative to abdominal wall [4]: + (+, 1 to 2); CBR Sp (spleen) relative to abdominal wall [4]: – (–, 0 to 1)
2 | CC1(C)C(/C=C/C=C/C=C/C=C2\N(CCCCS(=O)(=O)O)c3ccc4ccccc4c3C2(C)C)=[N+](CCCCS(=O)(=O)[O-])c2ccc3ccccc3c21 [ICG, indocyanine green] | 5.9 | 15 | 822 | 807 | 121,000 M^-1cm^-1 | 9.3 | – (–, 0 to 1) | – (–, 0 to 1) | +++ (+++, > 5) | ++ (++, 2 to 5) | + (+, 1 to 2) | – (–, 0 to 1) | – (–, 0 to 1) | 97.1 ± 9.4 | 2.2 ± 0.9 | – (–, 0 to 1) | – (–, 0 to 1) | +++ (+++, > 5) | ++ (++, 2 to 5) | + (+, 1 to 2) | half-life ([3]; male, CD-1, mouse, iv): 3.6 min; tissue uptake at 4 h ([3]; male, CD-1, mouse, intestine, intravenous): 62 ± 6.6 %ID/g; tissue uptake at 4 h ([3]; male, CD-1, mouse, kidneys, intravenous): 5.9 ± 1 %ID/g; tissue uptake at 4 h ([3]; male, CD-1, mouse, liver, intravenous): 27.1 ± 0.5 %ID/g; Route of elimination (renal clearance), in words [3]: undetectable in urine; half-life ([3]; mouse, intravenous): 2 to 5 min; Serum protein binding (HD shift by GFC) [5]: significant HD shift; CBR Sk/Mu (skin/muscle) relative to abdominal wall [4]: – (–, 0 to 1); CBR Sp (spleen) relative to abdominal wall [4]: – (–, 0 to 1); Φ (fluorescence quantum yield) of calibration standard [6]: 13%
3 | CC1(C)C(/C=C/C2=C(Oc3ccc(CCC(=O)O)cc3)C(=C/C=C3/N(CCC[N+](C)(C)C)c4ccc(S(=O)(=O)O)cc4C3(C)C)/CCC2)=[N+](CCC[N+](C)(C)C)c2ccc(S(=O)(=O)O)cc21 [ZW800-1] | 5.5 | 16 | 788 | 772 | 249,000 M^-1cm^-1 | 15.1 | +++ (+++, > 5) | – (–, 0 to 1) | – (–, 0 to 1) | – (–, 0 to 1) | – (–, 0 to 1) | – (–, 0 to 1) | – (–, 0 to 1) | 12.4 ± 3.4 | 86.0 ± 15.4 | +++ (+++, > 5) | – (–, 0 to 1) | – (–, 0 to 1) | – (–, 0 to 1) | – (–, 0 to 1) | Product of extinction coefficient and quantum yield in serum, relative to ICG ([2]; in serum): over 3 fold; Found in urine ([3]; 1 h post-injection): 51.3 ± 9.7 %ID; Uptake in intestine [3]: 0.7 ± 0.4 %ID/g; Uptake in kidneys [3]: 9.8 ± 2.2 %ID/g; Uptake in liver [3]: 0.9 ± 0.1 %ID/g; β-phase blood half-life (t1/2β) [3]: 15.1 min; Route of elimination (renal clearance), in words [3]: exclusively cleared by the kidneys; also recorded: mostly renally cleared; Serum protein binding (HD shift by GFC) [5]: does not exhibit protein binding; also recorded: no serum protein binding; also recorded: did not adsorb to serum proteins; CBR Sk/Mu (skin/muscle) relative to abdominal wall [4]: – (–, 0 to 1); CBR Sp (spleen) relative to abdominal wall [4]: – (–, 0 to 1); Carcass (retention) ([4]; not measured directly): 14.8 ± 6.5 %ID; Eliminated ([4]; not measured directly): 83.4 ± 15.9 %ID
4 | IRDye™800-RS carboxylic acid [RS800] | 4.4 | 16 | 800 | 784 | 240,000 M^-1cm^-1 | 16.9 | ++ (++, 2 to 5) | – (–, 0 to 1) | ++ (++, 2 to 5) | – (–, 0 to 1) | +++ (+++, > 5) | – (–, 0 to 1) | – (–, 0 to 1) | 79.0 ± 4.1 | 15.5 ± 1.2 | – (–, 0 to 1) | – (–, 0 to 1) | +++ (+++, > 5) | – (–, 0 to 1) | ++ (++, 2 to 5) | β-phase blood half-life (t1/2β) [3]: 11.2 min; Renal filtration / renal excretion ([3]; approximate, discussion statement): ≈ 20%; CBR Sk/Mu (skin/muscle) relative to abdominal wall [4]: – (–, 0 to 1); CBR Sp (spleen) relative to abdominal wall [4]: – (–, 0 to 1)

Reference: publication PMC3128676 (Angewandte Chemie (International ed. in English), 2011)
